SENP7 inh – SENP7 protease inhibitors, primary screen, biochemical, luminescence, uHTS. Sentrin-specific protease 7 (Homo sapiens), Q9BQF6. recombinant SENP7, Z-RLRGG-aminoluciferin luminescence, 40 min. inhibition, % at 5 µM. 1.5% of 330,000 active. AID 434973, 2010;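 active = inhibition above about 50% at the single test dose, limit read from the data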
SENP8 block-1 – SENP8 protease inhibitors, primary screen, biochemical, luminescence | purified SENP8, Z-RLRGG-aminoluciferin cleavage | inhibition, % at 10 µM | 1.2% of 330,000 active; in the data active = inhibition above about 50%
Apaf-1 inh – inhibitors of human Apaf-1 apoptosome, primary screen, biochemical, DEVD-Rh110 fluorescence, uHTS | inhibition, % at 20 µM | AID 489030, 2010 | 0.71% of 330,000 active | Apoptotic protease-activating factor 1 (Homo sapiens), O14727 | reconstituted apoptosome caspase-3 activity; active = inhibition of at least 40% at 20 µM
Target sequence (O14727 whole entry, looked up): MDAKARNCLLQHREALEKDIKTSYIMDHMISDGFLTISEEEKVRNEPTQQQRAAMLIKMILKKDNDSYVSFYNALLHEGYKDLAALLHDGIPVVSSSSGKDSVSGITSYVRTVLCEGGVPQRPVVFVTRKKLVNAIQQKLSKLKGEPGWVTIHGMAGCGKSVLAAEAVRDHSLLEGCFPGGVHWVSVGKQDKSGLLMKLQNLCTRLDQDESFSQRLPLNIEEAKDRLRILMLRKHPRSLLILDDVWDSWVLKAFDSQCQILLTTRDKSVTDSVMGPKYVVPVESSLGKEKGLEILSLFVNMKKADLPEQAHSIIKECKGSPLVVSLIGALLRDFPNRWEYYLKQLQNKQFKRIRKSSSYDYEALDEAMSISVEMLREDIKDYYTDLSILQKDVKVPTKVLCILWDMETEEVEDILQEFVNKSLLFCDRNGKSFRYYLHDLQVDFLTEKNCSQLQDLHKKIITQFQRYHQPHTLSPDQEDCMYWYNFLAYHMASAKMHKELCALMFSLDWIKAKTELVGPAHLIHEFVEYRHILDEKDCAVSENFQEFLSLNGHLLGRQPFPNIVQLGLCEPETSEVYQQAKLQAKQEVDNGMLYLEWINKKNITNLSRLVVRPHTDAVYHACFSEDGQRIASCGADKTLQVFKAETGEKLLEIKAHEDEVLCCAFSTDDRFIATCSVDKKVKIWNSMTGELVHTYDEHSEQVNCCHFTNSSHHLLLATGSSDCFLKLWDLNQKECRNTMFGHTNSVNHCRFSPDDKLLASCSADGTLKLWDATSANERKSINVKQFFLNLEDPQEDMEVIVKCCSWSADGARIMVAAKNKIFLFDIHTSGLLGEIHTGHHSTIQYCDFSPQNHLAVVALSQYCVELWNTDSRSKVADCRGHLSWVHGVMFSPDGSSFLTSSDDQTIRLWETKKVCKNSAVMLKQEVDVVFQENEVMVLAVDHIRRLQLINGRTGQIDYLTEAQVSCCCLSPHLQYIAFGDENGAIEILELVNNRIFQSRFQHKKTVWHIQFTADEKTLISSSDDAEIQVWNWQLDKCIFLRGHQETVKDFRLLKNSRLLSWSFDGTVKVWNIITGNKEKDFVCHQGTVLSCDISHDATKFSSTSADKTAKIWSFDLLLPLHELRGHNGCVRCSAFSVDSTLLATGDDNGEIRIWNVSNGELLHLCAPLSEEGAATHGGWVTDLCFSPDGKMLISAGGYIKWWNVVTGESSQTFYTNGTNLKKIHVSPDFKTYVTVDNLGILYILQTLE
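Material: reconstituted apoptosome with Apaf-1, cytochrome c, caspase-9, procaspase-3, dATP. Technique: Rh110 fluorescence intensity. Buffer or medium: pH 7.5 Hepes buffer with CHAPS, BSA, DTT. Times: 30 min plus 50 min, RT.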
SENP6 block – SENP6 protease inhibitors, primary screen, biochemical, luminescence, uHTS. Sentrin-specific protease 6 (Homo sapiens), Q9GZR1. inhibition, % at 10 µM. 1.8% of 330,000 active. Recombinant SENP6 catalytic domain, aminoluciferin luminescence;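 active = inhibition above about 50% at the single tested dose, limit read from the data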
SENP8 block-2 – human SENP8 protease inhibitors, primary screen, biochemical, fluorescence, Nedd8 protein substrate, uHTS. Sentrin-specific protease 8 (Homo sapiens), Q96LD8. recombinant SENP8. AID 602440, 2012. 0.64% of 360,000 active. inhibition, % at 20 µM; in the data active = inhibition mostly above about 40%, no sharp cut-off; inactive = mostly below about 27%
UBC13 polyUb – UBC13 polyubiquitin chain formation inhibitors, primary screen, biochemical, TR-FRET, uHTS. 0.47% of 330,000 active. inhibition, % at 20 µM. Ubiquitin-conjugating enzyme E2 N (Homo sapiens), P61088. AID 485273, 2010; in the data active = inhibition above about 45%, passing the limit was not always enough
SENP8 conf-1 – SENP8 protease inhibitors, retest, confirmation, biochemical, luminescence, single concentration; shares compounds with SENP7 inh; Recombinant SENP8, Z-RLRGG-aminoluciferin luminescence, 60 min; inhibition, % at 12.5 µM; 40% of 6,200 active; AID 488912, 2010;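 active = mean inhibition across replicates above about 50%, limit read from the data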
SENP6 conf – SENP6 protease inhibitors, confirmation, biochemical, luminescence, single concentration | shares compounds with SENP7 inh | inhibition, % at 12.5 µM | 58% of 6,200 active | AID 488915, 2010 | recombinant SENP6, Z-RLRGG-aminoluciferin luminescence
SENP7 conf – SENP7 protease inhibitors, retest, confirmation, biochemical, luminescence, single concentration; shares compounds with SENP7 inh; recombinant SENP7, Z-RLRGG-aminoluciferin luminescence, 40 min; inhibition, % at 12.5 µM; 69% of 6,200 active; AID 488917, 2010
Casp3 SENP sel – caspase-3 protease inhibitors, confirmation, selectivity assay for SENP inhibitor project, biochemical, single concentration; shares compounds with SENP7 inh; purified caspase-3, Z-DEVD-aminoluciferin luminescence, 60 min; inhibition, % at 12.5 µM; 60% of 6,200 active; AID 488918, 2010;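 active = mean inhibition above about 50%, limit read from the data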
SENP luc ctr – luminescence interference (SENP counter-screen); shares compounds with SENP7 inh; Pre-incubated SENP8/Z-RLRGG-aminoluciferin, luciferase luminescence interference; inhibition, % at 12.5 µM; 39% of 6,200 active; AID 488919;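 active = mean inhibition above about 50% when retested at one dose, limit read from the data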
Casp3 UBC13 ctr – CASP3 inhibitor validation, counterassay for project on UBE2N polyubiquitination blockers, biochemical, one dose. shares compounds with UBC13 polyUb. Recombinant caspase-3, Caspase-Glo 3/7 luminescence, 60 min. inhibition, % at 20 µM. 4% of 1,400 active;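 active = mean inhibition across replicates above about 26%, limit read from the data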
UBC13 confirm – UBC13 polyubiquitination inhibitors, single-point retest, confirmation, biochemical, TR-FRET, single concentration; shares compounds with UBC13 polyUb; inhibition, % at 10 µM; 68% of 1,400 active; AID 488859, 2010; in the data active = inhibition above about 45%
Apaf-1 inh conf2 – Apaf-1 inhibitors, single-dose retest, confirmation, biochemical, fluorescence, DEVD-Rh110, 20 µM | shares compounds with Apaf-1 inh | reconstituted apoptosome, caspase-3 DEVD-Rh110 fluorescence | inhibition, % at 20 µM | 25% of 1,800 active | AID 504614, 2011;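 active = mean inhibition of at least 40% at 20 µM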
Rh110 quench – Rh110 fluorescence interference by putative Apaf-1 inhibitors, confirmation, artefact control for Apaf-1 inhibitor project, biochemical, 20 µM. quenched caspase reaction. activation (fluorescence interference), % at 20 µM. shares compounds with Apaf-1 inh. 1,800 tested, under 10 active;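 active = signal rise of 40% or more at 20 µM, treated as a fluorescence artifact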
Apaf1 inh interf – fluorescence interference of Apaf-1 inhibitor hits, dose response, artefact control for Apaf-1 inhibitor project; shares compounds with Apaf-1 inh; fluorescence interference counterscreen, Apaf-1 assay format; IC50, µM; 460 tested, under 10 active; AID 588538, 2011; call rule not given here
SENP8 conf-2 – human SENP8 protease inhibitors, confirmation, biochemical, Nedd8 protein substrate, single concentration | shares compounds with SENP8 block-2 | purified SENP8, Nedd8-AMC/pro-Nedd8 cleavage fluorescence, 30 min | inhibition, % at 25 µM | 15% of 1,400 active; in the data active = inhibition mostly above about 39%, no sharp cut-off; inactive = mostly below about 34%
Numbers stand for hits; 0 = inactive; - = no result shown. This is a sample that favours compounds with a hit; in the whole collection about 3% have one here.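 Rule for the calls, unless noted: active = mean inhibition above about 50% in the one-dose retest (limit read from the data); inactive = the rest.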

SMILES | SENP7 inh | SENP8 block-1 | Apaf-1 inh | SENP6 block | SENP8 block-2 | UBC13 polyUb | Casp3 UBC13 ctr | UBC13 confirm | others
Cc1ccccc1N1C(=O)Cc2ccccc2C1=O | 0 | 0 | 0 | 67 | 88 | 0 | - | - | SENP8 conf-1=0;SENP6 conf=57;SENP7 conf=0;Casp3 SENP sel=0;SENP luc ctr=0;SENP8 conf-2=0
O=[N+]([O-])c1cc([N+](=O)[O-])c2nonc2c1Nc1ccc(O)cc1 | 0 | 0 | 74 | 58 | 79 | 0 | - | - | SENP8 conf-1=0;SENP6 conf=0;SENP7 conf=0;Casp3 SENP sel=0;SENP luc ctr=0;Apaf-1 inh conf2=0;Rh110 quench=0;SENP8 conf-2=0
COc1cc(NC(C)CCCN)c2ncccc2c1 (centres undefined) | 84 | 0 | 92 | 64 | 47 | 0 | - | - | SENP8 conf-1=0;SENP6 conf=69;SENP7 conf=0;Casp3 SENP sel=97;SENP luc ctr=0;Apaf-1 inh conf2=0;Rh110 quench=0;SENP8 conf-2=81
CCn1c(/C=C/c2ccccc2C)nc2ccccc2c1=O | 0 | 0 | 0 | 0 | 0 | 0 | - | -
CCN(Cc1ccccc1)S(=O)(=O)c1ccc(C(=O)N(CCCN(C)C)c2nc3cc(C)cc(C)c3s2)cc1 | 0 | 0 | 42.0 | 0 | 0 | 74.1 | 0 | 108.7 | Apaf-1 inh conf2=0;Rh110 quench=0
Cc1cc(C)c2c(N)c(-c3nc4ccccc4[nH]3)sc2n1 | 0 | 0 | 0 | 0 | 0 | 0 | - | -
CCOC(=O)C1=C(c2ccccc2)O/C(=C(\C(=O)OC)C(F)(F)F)S1 | 0 | 0 | 0 | 0 | 0 | 51.1 | 0 | 0
O=C(O)c1cccc(NC(=O)C2CCCO2)c1 (centres undefined) | 0 | 0 | 0 | 0 | 0 | 0 | - | -
CN(C)CCCNc1cc(C(C)(C)C)nc2c(-c3ccc(Cl)cc3)cnn12 | 0 | 0 | 58.3 | 0 | 0 | 88.7 | 0 | 94.7 | Apaf-1 inh conf2=0;Rh110 quench=0
Oc1ccc(C2=NNC(=NCc3ccc4c(c3)OCO4)SC2)c(O)c1 | 0 | 0 | 0 | 0 | 0 | 45 | 0 | 72
O=C(CSc1nc(=O)n2ccccc2n1)NCc1ccccc1Cl | 0 | 0 | 48.5 | 0 | 0 | 0 | - | - | Apaf-1 inh conf2=0;Rh110 quench=0
Cc1ccc(/C=N/NC(=O)c2cc(C)oc2C)cc1 | 86 | 74 | 0 | 84 | 41 | 0 | - | - | SENP8 conf-1=0;SENP6 conf=74;SENP7 conf=95;Casp3 SENP sel=90;SENP luc ctr=82;SENP8 conf-2=0
CC(C(=O)NC1CCCC1)n1c(C2CC2)nc2ccccc21 (centres undefined) | - | - | - | - | 0 | - | - | -
COC(=O)[C@]12CCCCC=C1N(CCc1ccc(OC)c(OC)c1)C(=O)[C@H](CC(=O)N1CCC(c3ccccc3)CC1)C2 | - | - | - | - | 0 | - | - | -
Nc1ccn([C@@H]2O[C@H](C(=O)Nc3ccc(Oc4ccccc4)nc3)[C@@H](O)[C@H]2O)c(=O)n1 | - | - | - | - | 0 | - | - | -
Cc1nnc(SCC(=O)NC2(C#N)CCCCC2)n1N | - | - | - | - | 0 | - | - | -
c1cncc(-c2csc(-c3cccnc3)n2)c1 | 0 | 0 | 0 | 0 | 0 | 0 | - | -
COc1ccc(S(=O)(=O)N2CCC[C@H]2C(=O)N2CCC[C@H]2C(=O)NCc2ccc(F)cc2F)cc1C | - | - | - | - | 0 | - | - | -
O=C(NCc1ccccc1)C(c1ccccc1)n1c(C2CC2)nc2ccccc21 (centres undefined) | - | - | - | - | 0 | - | - | -
CCN1CCN(S(=O)(=O)c2ccc(Cl)c(C(=O)N(C)Cc3cccs3)c2)CC1 | 0 | 0 | 58 | 0 | 0 | 49 | 0 | 55 | Apaf-1 inh conf2=0;Rh110 quench=0
CNC(=S)N/N=C/c1ccc(-c2cccc(C(=O)O)c2)o1 | 0 | 0 | 0 | 0 | 0 | 0 | - | -
O=C(COC(=O)c1ccc([N+](=O)[O-])s1)NNC(=O)c1ccccc1 | 0 | 75 | 41 | 70 | 48 | 0 | - | - | SENP8 conf-1=0;SENP6 conf=88;SENP7 conf=0;Casp3 SENP sel=0;SENP luc ctr=0;Apaf-1 inh conf2=0;Rh110 quench=0;SENP8 conf-2=86
COC(=O)C1=C(C)N(Cc2ccccc2)C(=NCc2cc(OC)c(OC)c(OC)c2)N[C@H]1c1ccc(Br)cc1 | 0 | 0 | 55 | 0 | 0 | 55 | 0 | 48 | Apaf-1 inh conf2=0;Rh110 quench=0
C/C(CCN1CCc2nc(-c3ccccc3)c(-c3ccccc3)cc2C1)=N\O[C@H](C)c1cn([C@H](CO)Cc2ccccc2)nn1 | 0 | 0 | 0 | 0 | - | 0 | - | -

Assay outcomes (PubChem BioAssay)
